# Assays:
# Cathepsin D = Cathepsin D (Homo sapiens, UniProt P07339); test: In vitro inhibition of human liver cathepsin D.
# How it was run: (§1)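 Fluorogenic DABCYL-Glu-Arg-Nle-Phe-Leu-Ser-Phe-Pro-EDANS substrate at 3 µM in 100 mM sodium acetate pH 4.5, 10% glycerol, 0.01% Tween 20. Inhibitors were serially diluted in DMSO and added just before substrate, at 1% final DMSO. Fluorescence increase was read over a linear 10 min. IC50 came from a competitive Langmuir fit, and Ki = IC50/(1+[S]/Km), with Km from Michaelis-Menten.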
# Plasmepsin II = Plasmepsin II (Plasmodium falciparum, UniProt P46925); test: In vitro inhibition of aspartic protease plasmepsin (Plm) II of Plasmodium falciparum; how it was run: as §1
# Sequence of Plasmepsin II (P46925 whole entry): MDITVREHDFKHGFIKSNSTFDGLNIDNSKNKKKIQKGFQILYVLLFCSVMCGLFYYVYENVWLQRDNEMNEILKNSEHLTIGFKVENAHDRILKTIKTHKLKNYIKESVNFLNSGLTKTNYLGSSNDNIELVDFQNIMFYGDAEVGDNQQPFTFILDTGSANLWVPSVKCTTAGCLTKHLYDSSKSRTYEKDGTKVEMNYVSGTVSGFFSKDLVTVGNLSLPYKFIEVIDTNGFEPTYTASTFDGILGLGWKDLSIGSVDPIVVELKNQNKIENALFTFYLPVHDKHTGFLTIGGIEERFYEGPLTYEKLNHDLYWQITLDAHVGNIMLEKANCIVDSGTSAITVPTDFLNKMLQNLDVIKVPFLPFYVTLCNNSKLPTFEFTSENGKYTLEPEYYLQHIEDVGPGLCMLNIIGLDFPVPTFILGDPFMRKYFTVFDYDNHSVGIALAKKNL
# Plasmepsin I = Plasmepsin I (Plasmodium falciparum, UniProt P39898); test: In vitro inhibition of aspartic protease plasmepsin-1 (Plm) of Plasmodium falciparum.; how it was run: as §1
# Sequence of Plasmepsin I (P39898 whole entry): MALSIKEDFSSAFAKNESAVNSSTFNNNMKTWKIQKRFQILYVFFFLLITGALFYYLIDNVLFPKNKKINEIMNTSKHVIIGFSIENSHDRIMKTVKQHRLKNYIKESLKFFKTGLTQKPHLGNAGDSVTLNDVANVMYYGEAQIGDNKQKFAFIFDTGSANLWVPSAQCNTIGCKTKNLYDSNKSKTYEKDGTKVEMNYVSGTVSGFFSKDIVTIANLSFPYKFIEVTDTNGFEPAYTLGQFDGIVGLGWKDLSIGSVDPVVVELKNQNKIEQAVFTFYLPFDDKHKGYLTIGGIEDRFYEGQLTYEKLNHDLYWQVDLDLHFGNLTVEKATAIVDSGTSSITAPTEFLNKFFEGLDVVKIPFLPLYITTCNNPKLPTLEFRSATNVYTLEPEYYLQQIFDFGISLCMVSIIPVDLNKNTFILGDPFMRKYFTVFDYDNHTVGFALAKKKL
# Plasmodium falciparum [1] = test: Growth inhibition of Plasmodium falciparum infected human erythrocytes at 5 uM; type: functional
# How it was run: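 P. falciparum clone 3D7 was used as a highly synchronous early-trophozoite culture at ~1% haematocrit and 1% parasitaemia, with [3H]hypoxanthine at 10 µCi/ml. Compound was added at 1–5 µM final, with DMSO at most 1% v/v. Cultures grew 37 °C, 30 h, to schizonts, then were harvested onto filters for β-counting. Radioactivity was expressed relative to DMSO-only wells, from four independent experiments.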
# Plasmodium falciparum [2] = test: Growth inhibition of Plasmodium falciparum infected human erythrocytes at 20 uM; type: functional
# Sequence of Cathepsin D (P07339 65-162 limits assumed): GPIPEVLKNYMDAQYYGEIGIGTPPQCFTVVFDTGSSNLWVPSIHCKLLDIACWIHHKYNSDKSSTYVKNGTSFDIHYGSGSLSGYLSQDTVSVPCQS
# Sequence of Cathepsin D (P07339 169-412 limits assumed): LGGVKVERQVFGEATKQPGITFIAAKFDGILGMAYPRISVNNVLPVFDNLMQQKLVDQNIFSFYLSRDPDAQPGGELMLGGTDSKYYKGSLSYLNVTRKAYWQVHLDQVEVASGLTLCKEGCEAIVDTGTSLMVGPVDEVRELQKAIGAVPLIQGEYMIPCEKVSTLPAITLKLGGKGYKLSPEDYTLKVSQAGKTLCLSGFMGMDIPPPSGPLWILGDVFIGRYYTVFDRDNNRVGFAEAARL
Structure (SMILES),Ki (Cathepsin D) [nM],Ki (Plasmepsin II) [nM],Ki (Plasmepsin I) [nM],inhibition at 5 µM (Plasmodium falciparum [1]) [%],inhibition at 20 µM (Plasmodium falciparum [2]) [%]
O=C(C[C@H](O)[C@H](COCc1ccc(Br)cc1)NC(=O)c1c(F)cc(F)cc1F)NC1CCCCC1,> 5900,230,822,,
CC(C)[C@H](NC(=O)c1ccccn1)C(=O)N[C@@H](COCc1ccc(Br)cc1)[C@@H](O)CC(=O)NCc1ccccc1,586,41,3.9,,
CC(C)C[C@H](NC(=O)[C@H](C)NC(=O)C[C@H](O)[C@H](Cc1ccccc1)NC(=O)[C@@H](NC(=O)c1ccccn1)C(C)C)C(N)=O,,,,,54
CC(C)[C@H](NC(=O)c1ccccn1)C(=O)N[C@@H](COCc1ccc(Br)cc1)[C@@H](O)CC(=O)NCCCc1ccccc1,459,30,5.4,,
CC(C)[C@H](NC(=O)c1ccccn1)C(=O)N[C@@H](COCc1ccc(Br)cc1)[C@@H](O)CC(=O)NCCNc1ccccc1,265,74,8.9,25,
CC(C)C[C@H](NC(=O)[C@H](C)NC(=O)C[C@H](O)[C@H](CCc1ccccc1)NC(=O)[C@@H](NC(=O)c1ccccn1)C(C)C)C(N)=O,980,46,27,41,
CC(C)[C@H](NC(=O)c1ccccn1)C(=O)N[C@@H](COCc1ccc(Br)cc1)[C@@H](O)CC(=O)NCc1ccc(C#N)cc1,623,256,53,,
COc1cccc(CCNC(=O)C[C@H](O)[C@H](COCc2ccc(Br)cc2)NC(=O)c2c(F)cc(F)cc2F)c1,> 5900,390,619,,
COCCCNC(=O)C[C@H](O)[C@H](COCc1ccc(Br)cc1)NC(=O)[C@@H](NC(=O)c1ccccn1)C(C)C,> 4000,248,49,,
COc1cccc(CCNC(=O)C[C@H](O)[C@H](COCc2ccc(Br)cc2)NC(=O)[C@@H](NC(=O)c2ccccn2)C(C)C)c1,140,29,6.7,25,
CC(C)[C@H](NC(=O)c1ccccn1)C(=O)N[C@@H](COCc1ccc(Br)cc1)[C@@H](O)CC(=O)NC1CCCCC1,217,25,4.1,21,

# Further lines, with some results ahead:
Ki (Cathepsin D) [nM],Ki (Plasmepsin II) [nM],Ki (Plasmepsin I) [nM],Structure (SMILES),inhibition at 5 µM (Plasmodium falciparum [1]) [%],inhibition at 20 µM (Plasmodium falciparum [2]) [%]
1810,91,32,CC(C)C[C@H](NC(=O)[C@H](C)NC(=O)C[C@H](O)[C@H](COCc1ccc(Br)cc1)NC(=O)c1ccc(Cl)c(Cl)c1)C(N)=O,,
52,139,57,CC(C)C[C@H](NC(=O)[C@H](C)NC(=O)C[C@H](O)[C@H](COCc1ccc(Br)cc1)NC(=O)C(c1ccccc1)c1ccccc1)C(N)=O,10,
4.9,2.2,0.5,CC(C)C[C@H](NC(=O)[C@H](C)NC(=O)C[C@H](O)[C@H](COCc1ccc(Br)cc1)NC(=O)[C@@H](NC(=O)c1ccccn1)C(C)C)C(N)=O,,
35,348,24,CC(C)C[C@H](NC(=O)[C@H](C)NC(=O)C[C@H](O)[C@H](COCc1ccc(Br)cc1)NC(=O)Cc1cccs1)C(N)=O,,
> 4000,10,3.4,CC(C)C[C@H](NC(=O)[C@H](C)NC(=O)C[C@H](O)[C@H](COCc1ccc(Br)cc1)NC(=O)c1c(F)cc(F)cc1F)C(N)=O,,
> 5900,131,29,CC(C)C[C@H](NC(=O)[C@H](C)NC(=O)C[C@H](O)[C@H](COCc1ccc(Br)cc1)NC(=O)c1ccc2c(c1)OCO2)C(N)=O,,
473,68,8.1,CCCCNC(=O)C[C@H](O)[C@H](COCc1ccc(Br)cc1)NC(=O)[C@@H](NC(=O)c1ccccn1)C(C)C,,
100,284,40,CC(C)C[C@H](NC(=O)[C@H](C)NC(=O)C[C@H](O)[C@H](COCc1ccc(Br)cc1)NC(=O)CC(c1ccccc1)c1ccccc1)C(N)=O,,
322,144,59,CC(C)C[C@H](NC(=O)[C@H](C)NC(=O)C[C@H](O)[C@H](COCc1ccc(Br)cc1)NC(=O)[C@@H]1Cc2ccccc2N1)C(N)=O,16,
41,15,6.4,CC(C)C[C@H](NC(=O)[C@H](C)NC(=O)C[C@H](O)[C@H](COCc1ccc(Br)cc1)NC(=O)[C@H](NC(=O)c1ccccn1)C(C)C)C(N)=O,50,
41,11,5.4,CC(C)C[C@H](NC(=O)[C@H](C)NC(=O)C[C@H](O)[C@H](COCc1ccccc1)NC(=O)[C@@H](NC(=O)c1ccccn1)C(C)C)C(N)=O,37,
